Among the data in ChEMBL document CHEMBL1275282, “Synthesis, characterization, oxidative degradation, antibacterial activity and acetylcholinesterase/butyrylcholinesterase inhibitory effects of some new phosphorus(V) hydrazides” (Eur J Med Chem, 2010) are IC50, zone of inhibition and logP values, retold here.

Data set [1] addresses Acetylcholinesterase (Homo sapiens, UniProt P22303). Description: Inhibition of human AChE by Ellman method. Background: In Ellman's method for cholinesterases, released thiocholine reacts with DTNB.
The subject of data set [2] is Bacillus subtilis. Nature of the data set: Antibacterial activity against Bacillus subtilis at 5 mg/ml after 20-24 hrs by filter paper disc method. In kind it is functional. The settings on record: read-out: DIZ. The gist of the method: (§1)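 Filter paper disc diffusion on nutrient agar, with nutrient-agar cultures as inocula. 6.5 mm paper discs were saturated with test solutions at 5 or 10 mg ml-1, with chloramphenicol at the same levels as reference. Plates were incubated at 37 ± 1 °C for 20–24 h. The growth-inhibition zone diameter was measured, and three diameters were averaged per sample.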

The target in data set [3] is Cholinesterase (Homo sapiens, UniProt P06276). Description: Inhibition of human BChE by Ellman method. The procedure, abridged: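 BChE activity was run as in the Ellman AChE format: thiocholine released from butyrylthiocholine was read with DTNB. Lyophilised enzyme was diluted in 100 mM phosphate buffer, pH 8. IC50 was taken from a plot of VI/V0 against log[I].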
Chain of Cholinesterase (P06276 whole entry): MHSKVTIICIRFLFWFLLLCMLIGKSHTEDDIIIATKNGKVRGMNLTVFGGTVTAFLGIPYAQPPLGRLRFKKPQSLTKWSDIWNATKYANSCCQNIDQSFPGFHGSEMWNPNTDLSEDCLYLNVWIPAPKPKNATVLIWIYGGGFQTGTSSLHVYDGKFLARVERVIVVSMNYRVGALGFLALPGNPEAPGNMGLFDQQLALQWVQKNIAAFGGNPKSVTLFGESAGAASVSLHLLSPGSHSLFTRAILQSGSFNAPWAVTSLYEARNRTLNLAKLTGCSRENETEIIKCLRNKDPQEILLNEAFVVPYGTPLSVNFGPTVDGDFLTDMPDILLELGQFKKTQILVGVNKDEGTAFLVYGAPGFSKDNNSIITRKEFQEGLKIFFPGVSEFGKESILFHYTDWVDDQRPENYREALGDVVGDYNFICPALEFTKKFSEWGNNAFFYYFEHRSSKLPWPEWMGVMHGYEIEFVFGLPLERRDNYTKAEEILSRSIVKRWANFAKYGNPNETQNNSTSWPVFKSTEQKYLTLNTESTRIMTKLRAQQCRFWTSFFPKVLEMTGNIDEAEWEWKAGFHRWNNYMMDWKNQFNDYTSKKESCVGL

Data set [4] in a line: Lipophilicity, log P of the compound. It counts as physicochemical. The settings on record: octanol/water.
The subject of data set [5] is Staphylococcus aureus. Description: Antibacterial activity against Staphylococcus aureus at 10 mg/ml after 20-24 hrs by filter paper disc method. It counts as functional. The settings on record: read-out: DIZ. The gist of the method:
as §1

Data set [6] relates to Bacillus subtilis. Description: Antibacterial activity against Bacillus subtilis at 10 mg/ml after 20-24 hrs by filter paper disc method. It counts as functional. The settings on record: read-out: DIZ. The gist of the method: as §1
For data set [7], the system named is Escherichia coli. Description: Antibacterial activity against Escherichia coli at 10 mg/ml after 20-24 hrs by filter paper disc method. It counts as functional. The settings on record: read-out: DIZ. The procedure, abridged: as §1
In data set [8] the test system is Bacillus cereus. Description: Antibacterial activity against Bacillus cereus at 10 mg/ml after 20-24 hrs by filter paper disc method. In kind it is functional. The settings on record: read-out: DIZ. The gist of the method:
as §1

Data set [9] deals with Bacillus cereus. Description: Antibacterial activity against Bacillus cereus at 5 mg/ml after 20-24 hrs by filter paper disc method. It counts as functional. The settings on record: read-out: DIZ. The procedure, abridged: as §1
The test system of data set [10] is Escherichia coli. Description: Antibacterial activity against Escherichia coli at 5 mg/ml after 20-24 hrs by filter paper disc method. The settings on record: read-out: DIZ. It counts as functional. The procedure, abridged:
as §1

Data set [11] has as its system Staphylococcus aureus. Nature of the data set: Antibacterial activity against Staphylococcus aureus at 5 mg/ml after 20-24 hrs by filter paper disc method. It counts as functional. The settings on record: read-out: DIZ. The procedure, abridged: as §1
In data set [12] the test system is Klebsiella pneumoniae. Description: Antibacterial activity against Klebsiella pneumoniae at 10 mg/ml after 20-24 hrs by filter paper disc method. It counts as functional. The settings on record: read-out: DIZ. The procedure, abridged: as §1
In data set [13] the test system is Pseudomonas aeruginosa. Nature of the data set: Antibacterial activity against Pseudomonas aeruginosa at 10 mg/ml after 20-24 hrs by filter paper disc method. It counts as functional. The settings on record: read-out: DIZ. The procedure, abridged:
as §1

Data set [14] deals with Klebsiella pneumoniae. Description: Antibacterial activity against Klebsiella pneumoniae at 5 mg/ml after 20-24 hrs by filter paper disc method. It counts as functional. The settings on record: read-out: DIZ. The gist of the method: as §1
Data set [15] concerns Pseudomonas aeruginosa. Nature of the data set: Antibacterial activity against Pseudomonas aeruginosa at 5 mg/ml after 20-24 hrs by filter paper disc method. It counts as functional. The settings on record: read-out: DIZ. The gist of the method: as §1

Molecules are shown by their SMILES.

The term IC50 denotes the concentration needed to halve the response being measured. For orientation: logP means a log measure of how a compound divides between an organic and an aqueous phase. Low readings indicate lower lipophilicity, high ones higher lipophilicity.

Chain of Acetylcholinesterase (P22303 whole entry, the tested form may be a part): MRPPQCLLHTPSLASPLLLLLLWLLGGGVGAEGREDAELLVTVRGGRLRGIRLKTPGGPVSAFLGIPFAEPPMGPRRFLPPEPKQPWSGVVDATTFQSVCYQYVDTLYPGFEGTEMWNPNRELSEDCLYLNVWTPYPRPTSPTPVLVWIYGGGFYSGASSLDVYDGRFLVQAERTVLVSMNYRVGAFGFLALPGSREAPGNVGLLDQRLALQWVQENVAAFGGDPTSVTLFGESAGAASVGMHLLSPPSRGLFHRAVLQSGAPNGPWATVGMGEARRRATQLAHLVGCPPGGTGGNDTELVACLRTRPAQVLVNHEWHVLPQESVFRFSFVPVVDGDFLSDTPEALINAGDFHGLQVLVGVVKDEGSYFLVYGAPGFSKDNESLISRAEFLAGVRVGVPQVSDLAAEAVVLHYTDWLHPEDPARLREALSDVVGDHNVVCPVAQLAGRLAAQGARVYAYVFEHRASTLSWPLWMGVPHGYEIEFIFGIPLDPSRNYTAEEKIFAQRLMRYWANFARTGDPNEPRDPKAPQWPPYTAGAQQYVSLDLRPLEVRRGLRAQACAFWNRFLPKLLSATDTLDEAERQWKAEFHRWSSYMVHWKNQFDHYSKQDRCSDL

For `O=C(NP(=O)(NN1CCCCC1)NN1CCCCC1)c1ccccc1`, the figures for the half-inhibitory concentration (IC50) in data set [1] and in data set [3] were 1.95 mM and 0.43 mM, respectively. In addition, the zone of inhibition at 5000 µg/mL in data set [2] came to 9 mm. In data set [4], this molecule came in with a lipophilicity (logP) of 1.35. Moreover, the zone of inhibition at 10000 µg/mL in [5] was 7 mm; in data set [6] it was 19 mm.
Take `COc1ccc(C(=O)NP(=O)(NN2CCOCC2)NN2CCOCC2)cc1`: in data set [2], the zone of inhibition at 5000 µg/mL worked out at 7 mm. Further, the zone of inhibition at 10000 µg/mL amounted to 7 mm in data set [7], 7 mm in data set [8] and 13 mm in data set [6].
Consider `O=P(NN1CCOCC1)(NN1CCOCC1)Oc1ccccc1`, for which the IC50 in [1] was determined as 9.55 mM; in data set [3], 1.62 mM. Besides, the logP in data set [4] was -0.54.
In the case of `O=P(NN1CCOCC1)(NN1CCOCC1)Oc1ccccc1Cl`, the zone of inhibition at 5000 µg/mL in data set [9] and in [10] was 7 mm throughout. In addition, the zone of inhibition at 10000 µg/mL in data set [7] and in data set [8] was 10 mm each time.
As to `O=C(N[C@H](CO)[C@H](O)c1ccc([N+](=O)[O-])cc1)C(Cl)Cl` [CHLORAMPHENICOL], the zone of inhibition at 5000 µg/mL is 12 mm in data set [9]; 17 mm in data set [11]; 14 mm in data set [2]; 13 mm in data set [10]; 11 mm in data set [14]. Also, the zone of inhibition at 10000 µg/mL was determined as 15 mm in [12]; 7 mm in [13]; 17 mm in data set [7]; 22 mm in data set [5]; 15 mm in data set [8]; 17 mm in [6].
In data set [3], `O=P(NN1CCOCC1)(NN1CCOCC1)c1ccccc1` had a half-maximal inhibitory concentration (IC50) of 2.45 mM. Besides, in [4], the log partition coefficient (logP) is -1.12.
For the molecule `O=P(O)(NN1CCCCC1)Oc1ccccc1`, the IC50 in data set [1] was 5.49 mM; in data set [3] it was 1.58 mM. The zone of inhibition at 5000 µg/mL was determined as 7 mm in [2], 7 mm in data set [10] and 5 mm in data set [15]. Moreover, the zone of inhibition at 10000 µg/mL in data set [13] was found to be 10 mm; in data set [7], 11 mm; in data set [5], 8 mm; in data set [6], 15 mm. This molecule had a lipophilicity (logP) in [4] of 1.29.
`O=C(NP(=O)(NN1CCOCC1)NN1CCOCC1)c1ccc(Cl)cc1`: the zone of inhibition at 5000 µg/mL was 5 mm in data set [2] and 6 mm in [10]. In addition, the zone of inhibition at 10000 µg/mL in data set [7] was 13 mm; in data set [8] it was 8 mm; in [6] it was 12 mm.
For the molecule `O=P(NN1CCCCC1)(NN1CCCCC1)Oc1ccccc1`, the zone of inhibition at 5000 µg/mL in data set [9] is 5 mm; in [11] it was 11 mm; in [2], 6 mm; in [10] it was 7 mm; in data set [14] it was 5 mm. The zone of inhibition at 10000 µg/mL in [12] was 15 mm; in data set [7] it was 15 mm; in data set [5], 17 mm; in data set [8] it was 14 mm; in [6], 13 mm.
On to `Cc1ccc(OP(=O)(NN2CCOCC2)NN2CCOCC2)cc1`, for which the zone of inhibition at 5000 µg/mL in [11] stood at 10 mm; in [2] it was 8 mm; in data set [10], 6 mm; in data set [14] it was 7 mm. In addition, the zone of inhibition at 10000 µg/mL turned out to be 14 mm in data set [12], 11 mm in data set [7], 13 mm in [5] and 18 mm in [6].
Take `O=C(NP(=O)(NN1CCOCC1)NN1CCOCC1)c1ccccc1`: the values for the 50% inhibitory concentration (IC50) in [1] and in data set [3] were 18.6 mM and 2.14 mM, respectively. The zone of inhibition at 5000 µg/mL in data set [2] was determined as 7 mm; in data set [10], 6 mm. The zone of inhibition at 10000 µg/mL in data set [7] worked out at 11 mm; in data set [5], 8 mm; in data set [6] it was 13 mm. Further, the logP in [4] is -0.78.
